Sampled rows, rich in hits. Any-hit rate of the full collection: about 2.1%.
APJ agonist: agonists of human apelin receptor APJ, primary screen, CHO-K1 cells, PathHunter beta-arrestin, luminescence. 0% DMSO wells, 100% apelin. AID 2520, 2010. actives 0.11% (n = 330,000). activation, % at 20 µM;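 active = activation more than six SD over the plate average, tested at 20 µM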;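 also: 0% = DMSO alone and 100% = apelin-13 at 10 nM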
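Test system – PathHunter CHO-K1 APJ (AGTRL-1) beta-arrestin reporter cells · Input – 1000 cells/well · Compound – single test compound dose, 20 µM final, 1% DMSO · Times – compound stimulation 90 min at 25 °C, detection 60 min · Technique – beta-gal luminescence · Read-out basis – APJ–arrestin association signal · Control set – negative DMSO alone, positive Apelin-13 at 10 nM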
EBI2 antag: EBI2 receptor antagonists, beta-arrestin recruitment, primary screen, cell-based, luminescence, 7a,25-OHC stimulation, uHTS | actives 0.81% (n = 360,000) | G-protein coupled receptor 183 (Homo sapiens), P32249 | inhibition, % at 5 µM | 7a,25-OHC stimulated; in the data active = inhibition above about 38%;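 also: enzyme fragment complementation signal reports receptor beta-arrestin coupling in cells; 0% = agonist plus DMSO wells and 100% = wells without agonist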
APJ antag: antagonists of human apelin receptor APJ, primary screen, CHO-K1 cells, beta-arrestin complementation, luminescence; P35414; AID 2521, 2010; inhibition, % at 20 µM; actives 0.32% (n = 330,000);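 active = inhibition above about 40% at 20 µM, limit read from the data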;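 also: cells challenged with 10 nM apelin-13 agonist together with compound; plate controls were apelin-13 plus DMSO wells for no effect and DMSO wells lacking apelin-13 for full effect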
CCR6 antag: CCR6 receptor antagonists, primary screen, cell-based, CHO-K1, luminescence, beta-arrestin, uHTS | CHO-K1 CCR6 PathHunter beta-arrestin, CCL20-stimulated | inhibition, % at 20 µM | actives 0.49% (n = 340,000);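 active = compounds whose inhibition of the agonist-driven luminescence signal at 20 µM reaches about 50%, limit read from the data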;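 also: cells stimulated with CCL20 at 14 nM final; plate controls were DMSO with CCL20 for no effect and DMSO without agonist for full effect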
m5-HT2A agonist: mouse Htr2a agonists via beta-arrestin recruitment, primary screen, cell-based, luminescence. actives 0.66% (n = 360,000). CHO-K1 mHTR2A beta-arrestin complementation; percent of 30 µM serotonin response. activation, % at 7.6 µM;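 active = activation above a run cutoff, the mean activation of all tested compounds plus 3 SD, cut at about 14% in these data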;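 also: 0% = plate median of compound wells and 100% = 30 µM serotonin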
Target sequence (P35363 whole entry, looked up): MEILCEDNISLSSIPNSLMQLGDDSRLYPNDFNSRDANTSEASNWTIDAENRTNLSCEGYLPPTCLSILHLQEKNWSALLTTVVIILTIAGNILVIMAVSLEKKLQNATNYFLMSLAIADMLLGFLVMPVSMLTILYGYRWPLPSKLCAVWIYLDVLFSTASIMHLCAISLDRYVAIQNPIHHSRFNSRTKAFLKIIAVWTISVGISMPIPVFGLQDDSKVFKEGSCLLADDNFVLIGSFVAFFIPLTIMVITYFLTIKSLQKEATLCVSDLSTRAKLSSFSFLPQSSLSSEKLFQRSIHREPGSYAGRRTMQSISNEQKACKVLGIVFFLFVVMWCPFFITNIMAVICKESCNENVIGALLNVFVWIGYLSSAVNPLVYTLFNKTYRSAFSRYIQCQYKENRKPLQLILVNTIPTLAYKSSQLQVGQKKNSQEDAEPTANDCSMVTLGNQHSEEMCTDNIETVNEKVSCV
CXCR6 inh: CXCR6 receptor inhibitors, primary screen, cell-based, beta-arrestin, luminescence, CHO-K1 PathHunter, 1536-well; actives 0.36% (n = 360,000); inhibition, % at 20 µM; AID 602244, 2012; C-X-C chemokine receptor type 6 (Homo sapiens), O00574; in the data active = inhibition above about 34%, passing the limit was not always enough;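 also: antagonist mode with CXCL16 agonist at 10 nM final; 0% = 10 nM CXCL16 with DMSO and 100% = unstimulated wells without agonist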
EBI2 antag conf: EBI2 antagonist hit retest, beta-arrestin, confirmation, cell-based, single concentration, luminescence, 7a,25-OHC stimulation; shares compounds with EBI2 antag; 7a,25-OHC antagonism; inhibition, % at 5 µM; actives 29% (n = 2,400); AID 651997, 2013;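 active = inhibition of at least 50%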
EBI2 agonist: EBI2 agonist activity of antagonist hits, confirmation, counter-screen for EBI2 antagonist project, cell-based, single concentration, agonist mode, luminescence; shares compounds with EBI2 antag; EBI2-expressing cells, 60 min; 0% vehicle, 100% 7α,25-dihydroxycholesterol control; activation, % at 5 µM; 2,400 tested, under 10 active;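 active = activation of at least 50%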
bGal counter: E. coli beta-galactosidase enzyme inhibition, confirmation, counter-screen for EBI2 antagonist project, biochemical, luminescence, single concentration; shares compounds with EBI2 antag; purified beta-galactosidase, luminescent Galacton Star, 15 min; inhibition, % at 5 µM; actives 1% (n = 2,400); AID 652176, 2013;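 active = replicate-average signal at least 3 plate SD below neutral wells, shown as high inhibition, flagging enzyme-inhibiting false positives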;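 also: 0% = DMSO wells with enzyme and 100% = wells lacking enzyme; higher means stronger loss of beta-gal luminescence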
* hit, by the source's call; nt = no result given.

SMILES	APJ agonist	EBI2 antag	APJ antag	CCR6 antag	m5-HT2A agonist	CXCR6 inh	EBI2 antag conf	EBI2 agonist	bGal counter
CCN1C(=O)c2ccccc2S(=O)c2ccc(C(=O)NCc3ccc(OC)cc3)cc21 (configuration not stated)	3	1	3	6	-11	-2	nt	nt	nt
COc1ccc(C(c2nnnn2-c2ccc(OC)cc2)N2CCN(C/C=C/c3ccccc3)CC2)cc1 (configuration not stated)	nt	63*	nt	nt	-8	8	31	-1	-5
CCCn1c(N)c(C(=O)CSc2ncn[nH]2)c(=O)n(C)c1=O	-1	-6	11	7	2	-6	nt	nt	nt
NNC(=O)c1oc2nc(-c3cccs3)cc(-c3ccco3)c2c1N	-2	13	10	nt	-3	8	nt	nt	nt
Clc1ccc(/C=C/c2nc3ccccc3[nH]2)c(Cl)c1	4	15	-27	-7	0	-18	nt	nt	nt
Cc1ccc(N=C2NC(=O)/C(=C/c3cccnc3)S2)cc1C	1	47*	3	15	-3	1	34	0	6
FCCCOc1ccc(/C=N/OCc2ccc(Cl)cc2)cc1	0	60*	13	24	-2	4	23	1	3
COc1cccc(OCc2cc(C(=O)NCC3CCCCC3)no2)c1	8	0	-3	11	-6	13	nt	nt	nt
C[C@]12c3[nH]c4cc(-c5ccco5)ccc4c3CCN1C(=O)[C@@H](CC(=O)NCC13CC4CC(CC(C4)C1)C3)C[C@@H]2C(=O)N1CCCCC1	nt	44*	nt	14	-7	4	13	-1	-4
COc1ccc(OCC(=O)N2CCN(S(=O)(=O)c3ccc(Cl)cc3)CC2)cc1	-7	71*	9	14	-1	1	58*	0	5
COc1ccccc1-c1csc(C(O)(c2ccccc2)C(F)(F)F)n1 (configuration not stated)	nt	8	nt	nt	6	-8	nt	nt	nt
O=c1cc(N2CCN(c3ccc(F)cc3)CC2)[nH]c(=O)n1Cc1ccc(F)cc1	6	-2	-3	8	-5	4	nt	nt	nt
Clc1ccc(Cl)c(-c2nn3c(COc4ccccc4)nnc3s2)c1	-6	53*	37	-4	0	4	25	1	10
COc1ccc([C@H]2CC(=O)C=C(c3ccccc3)C2)cc1	-4	41*	2	13	-6	3	32	-2	-1
Cc1ccc(S(=O)(=O)c2c(N)n(/N=C/c3ccco3)c3nc4ccccc4nc23)cc1	4	41*	3	19	0	-7	55*	2	2
COc1ccc(Br)cc1CN(C)C(C)C(=O)Nc1cc([N+](=O)[O-])ccc1OC (configuration not stated)	-5	40*	4	7	-2	7	13	1	0
O=C(/C=C/c1ccc(OCCCF)cc1)NCc1ccc(Cl)cc1	-3	50*	0	-8	0	0	36	0	3
Cc1oc(-c2ccc(Cl)cc2)cc1C(=O)NC1CCN(Cc2ccccc2)CC1	-3	41*	12	2	-8	-2	18	-1	-13
Cc1ccc(C(C)C)c(OCC(=O)N2CCN(c3ncccn3)CC2)c1	0	48*	0	-1	0	4	44	0	0
O=C(COC(=O)/C=C/c1ccc(OC(F)F)cc1)NCCN1C(=O)CSC1=O	2	37	7	6	1	4	nt	nt	nt
S=C(NCC1CCCO1)N1CCN(c2nc(-c3ccccc3)cs2)CC1 (configuration not stated)	2	40*	2	-8	-6	-3	22	-1	-8
COc1ccc(NC(=O)CN2CCC(C)CC2)c([N+](=O)[O-])c1	0	0	0	7	5	-6	nt	nt	nt
COc1ccccc1-c1cncc(NC(C)=O)n1	nt	-5	nt	nt	0	-10	nt	nt	nt
COc1ccc(/C=C/C(=O)N2CCN(c3ccccn3)CC2)cc1OC	-3	19	-7	-1	5	-7	nt	nt	nt
O=C(NN=Cc1cc(Cl)ccc1[N+](=O)[O-])c1cccc2ccccc12	nt	-3	nt	1	-5	-6	nt	nt	nt
SMILES	APJ agonist	EBI2 antag	APJ antag	CCR6 antag	m5-HT2A agonist	CXCR6 inh	EBI2 antag conf	EBI2 agonist	bGal counter
CCOc1ccc(S(=O)(=O)N(C)c2ccc(OCC(=O)NCCc3ccc(OC)cc3)cc2)cc1	-4	55*	-4	6	-2	-4	34	0	-1
COc1ccc(OCc2nnc(SCC(=O)N3c4ccccc4Sc4ccc(Cl)cc43)o2)cc1	0	66*	4	4	2	-1	54*	1	-1
COc1cc(C(=O)O)nc2ccc([N+](=O)[O-])cc12	-1	-7	9	-9	2	-4	nt	nt	nt
CC(C)N(C(=O)CSc1n[nH]c(=O)n1CCc1ccccc1)C(C)C	-2	1	8	6	3	-4	nt	nt	nt
O=C(Cc1cccc(NC(=O)C2CCCN(C(=O)C3CCCC3)C2)c1)Nc1cccc(C(=O)N2CCOCC2)c1 (configuration not stated)	nt	-4	nt	11	1	-6	nt	nt	nt
CCOC(=O)c1c(C)[nH]c(C(=O)OCC(=O)Nc2ccc(Cl)cn2)c1C	-1	7	-12	7	4	11	nt	nt	nt
CCOC(=O)c1cnn(-c2nc(-c3cccc(F)c3)cs2)c1C(F)(F)F	-2	48*	5	9	1	-1	43	2	3
CCNC(=S)Nc1ccc(Cc2nc3ccccc3[nH]2)cc1	-4	-3	9	3	-2	2	nt	nt	nt
O=[N+]([O-])C1=CC=C2C(=NC3(CCCCC3)N2O)C1=NC1CCCCC1	-3	48*	-2	15	5	7	20	2	3
Cc1ccc(-c2nc3sc(C(N)=O)c(N)c3c3c2CCCC3)cc1	-1	-1	2	18	4	-4	nt	nt	nt
